Values after ≈ are worked out from the molar mass of the structure shown.
Experiments:
Type in all cases: functional
[1] = tested on: Streptococcus sp.; assay: Antibacterial activity against Streptococcus sp. Group F clinical isolate by broth microdilution method
How it was run: (§1)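 MIC by CLSI broth microdilution in frozen microtiter trays holding serial dilutions of each agent, prepared from standard laboratory powders. Comparator susceptibility interpreted with CLSI breakpoints.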

[2] = tested on: Streptococcus mitis; assay: Antibacterial activity against Streptococcus mitis clinical isolate by broth microdilution method
How it was run: as §1, with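 “powders. E. faecalis ATCC 29212 and ATCC 51299, S. aureus ATCC 29213 and S. pneumoniae ATCC 49619 run in parallel as quality-control strains.” for “powders.”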

[3] = tested on: Streptococcus sp.; assay: Antibacterial activity against Streptococcus sp. clinical isolate by broth microdilution method; how it was run: as §1
[4] = tested on: Staphylococcus hominis; assay: Antibacterial activity against methicillin-resistant coagulase-negative Staphylococcus hominis clinical isolate by broth microdilution method
How it was run: (§2)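 MICs by CLSI broth microdilution in frozen trays pre-loaded with serial dilutions of each agent. Quality-control strains run in parallel: E. faecalis ATCC 29212 and ATCC 51299, S. aureus ATCC 29213, S. pneumoniae ATCC 49619. Comparator susceptibility categories follow CLSI breakpoints. Methicillin resistance in staphylococci assigned from the oxacillin MIC.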

[5] = tested on: Staphylococcus aureus; assay: Antibacterial activity against methicillin-resistant Staphylococcus aureus
[6] = tested on: Staphylococcus aureus; assay: Antibacterial activity against vancomycin-, methicillin-resistant Staphylococcus aureus VRS1 by broth microdilution method
How it was run: (§3)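 VISA and VRSA strains from the NARSA repository were tested separately from the surveillance isolates. MICs by CLSI broth microdilution in frozen trays with serial dilutions. Quality-control strains run in parallel. Susceptibility categories follow CLSI breakpoints, and methicillin resistance was assigned from the oxacillin MIC.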

[7] = tested on: Streptococcus intermedius; assay: Antibacterial activity against Streptococcus intermedius clinical isolate by broth microdilution method
How it was run: as §1, with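 “powders. E. faecalis ATCC 29212 and ATCC 51299, S. aureus ATCC 29213 and S. pneumoniae ATCC 49619 run in parallel as quality-control strains.” for “powders.”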

[8] = tested on: Staphylococcus haemolyticus; assay: Antibacterial activity against methicillin-resistant coagulase-negative Staphylococcus haemolyticus clinical isolate by broth microdilution method; how it was run: as §2
[9] = tested on: Enterococcus faecium; assay: Antibacterial activity against vancomycin-susceptible Enterococcus faecium clinical isolate by broth microdilution method
How it was run: as §1, with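 “powders. E. faecalis ATCC 29212 and ATCC 51299, S. aureus ATCC 29213 and S. pneumoniae ATCC 49619 run in parallel as quality-control strains.” for “powders.”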

[10] = tested on: Staphylococcus capitis; assay: Antibacterial activity against daptomycin-nonsusceptible Staphylococcus capitis isolate 1285355 by broth microdilution method
How it was run: as §1, with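 “powders. E. faecalis ATCC 29212 and ATCC 51299, S. aureus ATCC 29213 and S. pneumoniae ATCC 49619 run in parallel as quality-control strains.” for “powders.”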

[11] = tested on: Streptococcus oralis; assay: Antibacterial activity against Streptococcus oralis clinical isolate by broth microdilution method
How it was run: as §1, with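 “powders. E. faecalis ATCC 29212 and ATCC 51299, S. aureus ATCC 29213 and S. pneumoniae ATCC 49619 run in parallel as quality-control strains.” for “powders.”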

[12] = tested on: Streptococcus pneumoniae; assay: Antibacterial activity against penicillin resistant Streptococcus pneumoniae clinical isolate by broth microdilution method; how it was run: as §2
[13] = tested on: Streptococcus sanguinis; assay: Antibacterial activity against Streptococcus sanguinis clinical isolate by broth microdilution method
How it was run: as §1, with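 “powders. E. faecalis ATCC 29212 and ATCC 51299, S. aureus ATCC 29213 and S. pneumoniae ATCC 49619 run in parallel as quality-control strains.” for “powders.”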

[14] = tested on: Staphylococcus xylosus; assay: Antibacterial activity against methicillin-susceptible coagulase-negative Staphylococcus xylosus clinical isolate by broth microdilution method; how it was run: as §2
[15] = tested on: Staphylococcus capitis; assay: Antibacterial activity against methicillin-susceptible coagulase-negative Staphylococcus capitis clinical isolate by broth microdilution method; how it was run: as §2
[16] = tested on: Staphylococcus simulans; assay: Antibacterial activity against methicillin-resistant coagulase-negative Staphylococcus simulans clinical isolate by broth microdilution method; how it was run: as §2
[17] = tested on: Staphylococcus; assay: Antibacterial activity against daptomycin-nonsusceptible coagulase-negative Staphylococcus isolate 1285835 by broth microdilution method
How it was run: as §1, with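 “powders. E. faecalis ATCC 29212 and ATCC 51299, S. aureus ATCC 29213 and S. pneumoniae ATCC 49619 run in parallel as quality-control strains.” for “powders.”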

[18] = tested on: Enterococcus faecalis; assay: Antibacterial activity against vancomycin-resistant and teichoplanin-susceptible Enterococcus faecalis clinical isolate by broth microdilution method; how it was run: as §2
[19] = tested on: Staphylococcus epidermidis; assay: Antibacterial activity against methicillin-susceptible coagulase-negative Staphylococcus epidermidis clinical isolate by broth microdilution method; how it was run: as §2
[20] = tested on: Mammaliicoccus sciuri; assay: Antibacterial activity against methicillin-susceptible coagulase-negative Staphylococcus sciuri clinical isolate by broth microdilution method; how it was run: as §2
[21] = tested on: Streptococcus constellatus; assay: Antibacterial activity against Streptococcus constellatus clinical isolate by broth microdilution method
How it was run: as §1, with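 “powders. E. faecalis ATCC 29212 and ATCC 51299, S. aureus ATCC 29213 and S. pneumoniae ATCC 49619 run in parallel as quality-control strains.” for “powders.”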

[22] = tested on: Staphylococcus saprophyticus; assay: Antibacterial activity against methicillin-resistant coagulase-negative Staphylococcus saprophyticus clinical isolate by broth microdilution method; how it was run: as §2
[23] = tested on: Enterococcus faecium; assay: Antibacterial activity against vancomycin-resistant and teichoplanin-susceptible Enterococcus faecium clinical isolate by broth microdilution method; how it was run: as §2
[24] = tested on: Streptococcus pyogenes; assay: Antibacterial activity against Streptococcus pyogenes clinical isolate by broth microdilution method
How it was run: as §1, with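 “powders. E. faecalis ATCC 29212 and ATCC 51299, S. aureus ATCC 29213 and S. pneumoniae ATCC 49619 run in parallel as quality-control strains.” for “powders.”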

[25] = tested on: Enterococcus faecalis; assay: Antibacterial activity against vancomycin- and teichoplanin-nonsusceptible Enterococcus faecalis clinical isolate by broth microdilution method; how it was run: as §2
[26] = tested on: Staphylococcus aureus; assay: Antibacterial activity against methicillin-resistant Staphylococcus aureus clinical isolate by broth microdilution method; how it was run: as §2
[27] = tested on: Streptococcus pneumoniae; assay: Antibacterial activity against penicillin intermediate Streptococcus pneumoniae clinical isolate by broth microdilution method; how it was run: as §2
[28] = tested on: Staphylococcus; assay: Antibacterial activity against methicillin-resistant coagulase-negative unspeciated Staphylococcus clinical isolate by broth microdilution method; how it was run: as §2
[29] = tested on: Staphylococcus hominis; assay: Antibacterial activity against methicillin-susceptible coagulase-negative Staphylococcus hominis clinical isolate by broth microdilution method; how it was run: as §2
[30] = tested on: Staphylococcus capitis; assay: Antibacterial activity against methicillin-resistant coagulase-negative Staphylococcus capitis clinical isolate by broth microdilution method; how it was run: as §2
[31] = tested on: Staphylococcus simulans; assay: Antibacterial activity against methicillin-susceptible coagulase-negative Staphylococcus simulans clinical isolate by broth microdilution method; how it was run: as §2
[32] = tested on: Staphylococcus aureus; assay: Antibacterial activity against vancomycin-, methicillin-resistant Staphylococcus aureus VRS3 by broth microdilution method; how it was run: as §3
[33] = tested on: Staphylococcus haemolyticus; assay: Antibacterial activity against methicillin-susceptible coagulase-negative Staphylococcus haemolyticus clinical isolate by broth microdilution method; how it was run: as §2
[34] = tested on: Staphylococcus xylosus; assay: Antibacterial activity against methicillin-resistant coagulase-negative Staphylococcus xylosus clinical isolate by broth microdilution method; how it was run: as §2
[35] = tested on: Staphylococcus cohnii; assay: Antibacterial activity against methicillin-resistant coagulase-negative Staphylococcus cohnii clinical isolate by broth microdilution method; how it was run: as §2
[36] = tested on: Staphylococcus saprophyticus; assay: Antibacterial activity against methicillin-susceptible coagulase-negative Staphylococcus saprophyticus clinical isolate by broth microdilution method; how it was run: as §2
[37] = tested on: Streptococcus equinus; assay: Antibacterial activity against Streptococcus bovis clinical isolate by broth microdilution method
How it was run: as §1, with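 “powders. E. faecalis ATCC 29212 and ATCC 51299, S. aureus ATCC 29213 and S. pneumoniae ATCC 49619 run in parallel as quality-control strains.” for “powders.”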

[38] = tested on: Mammaliicoccus sciuri; assay: Antibacterial activity against methicillin-resistant coagulase-negative Staphylococcus sciuri clinical isolate by broth microdilution method; how it was run: as §2
[39] = tested on: Staphylococcus aureus; assay: Antibacterial activity against vancomycin-intermediate methicillin-resistant Staphylococcus aureus NRS17 by broth microdilution method; how it was run: as §3

CN[C@H](CC(C)C)C(=O)N[C@H]1C(=O)N[C@@H](CC(N)=O)C(=O)N[C@H]2C(=O)N[C@H]3C(=O)N[C@H](C(=O)N[C@H](C(=O)O)c4cc(O)cc(O)c4-c4cc3ccc4O)[C@H](O)c3ccc(c(Cl)c3)Oc3cc2cc(c3O[C@@H]2O[C@H](CO)[C@@H](O)[C@H](O)[C@H]2O[C@H]2C[C@](C)(N)[C@H](O)[C@H](C)O2)Oc2ccc(cc2Cl)[C@H]1O [VANCOMYCIN]
MIC [1]: 0.25 µg/mL (≈ 0.173 µM)
MIC50 [1]: 0.25 µg/mL (≈ 0.173 µM)
MIC90 [1]: 0.5 µg/mL (≈ 0.345 µM)
MIC50 [2]: 0.5 µg/mL (≈ 0.345 µM)
MIC90 [2]: 0.5 µg/mL (≈ 0.345 µM)
MIC50 [3]: 0.5 µg/mL (≈ 0.345 µM)
MIC90 [3]: 0.5 µg/mL (≈ 0.345 µM)
MIC50 [4]: 2 µg/mL (≈ 1.38 µM)
MIC90 [4]: 2 µg/mL (≈ 1.38 µM)
MIC50 [5]: 0.69 µM (≈ 1 µg/mL)
MIC [6]: > 32 µg/mL
MIC50 [7]: 0.5 µg/mL (≈ 0.345 µM)
MIC90 [7]: 0.5 µg/mL (≈ 0.345 µM)
MIC50 [8]: 2 µg/mL (≈ 1.38 µM)
MIC90 [8]: 2 µg/mL (≈ 1.38 µM)
MIC [9]: ≤ 0.5 µg/mL
MIC50 [9]: ≤ 0.5 µg/mL
MIC90 [9]: 1 µg/mL (≈ 0.69 µM)
MIC [10]: 2 µg/mL (≈ 1.38 µM)
MIC50 [11]: 0.5 µg/mL (≈ 0.345 µM)
MIC90 [11]: 0.5 µg/mL (≈ 0.345 µM)
MIC [12]: 0.25 µg/mL (≈ 0.173 µM)
MIC50 [12]: 0.25 µg/mL (≈ 0.173 µM)
MIC90 [12]: 0.5 µg/mL (≈ 0.345 µM)
MIC50 [13]: 0.5 µg/mL (≈ 0.345 µM)
MIC90 [13]: 0.5 µg/mL (≈ 0.345 µM)
MIC50 [14]: 1 µg/mL (≈ 0.69 µM)
MIC90 [14]: 2 µg/mL (≈ 1.38 µM)
MIC50 [15]: 1 µg/mL (≈ 0.69 µM)
MIC90 [15]: 2 µg/mL (≈ 1.38 µM)
MIC50 [16]: 2 µg/mL (≈ 1.38 µM)
MIC90 [16]: 2 µg/mL (≈ 1.38 µM)
MIC [17]: 2 µg/mL (≈ 1.38 µM)
MIC [18]: 32 µg/mL (≈ 22.1 µM)
MIC50 [19]: 1 µg/mL (≈ 0.69 µM)
MIC90 [19]: 2 µg/mL (≈ 1.38 µM)
MIC50 [20]: 1 µg/mL (≈ 0.69 µM)
MIC90 [20]: 2 µg/mL (≈ 1.38 µM)
MIC50 [21]: 0.5 µg/mL (≈ 0.345 µM)
MIC90 [21]: 0.5 µg/mL (≈ 0.345 µM)
MIC50 [22]: 2 µg/mL (≈ 1.38 µM)
MIC90 [22]: 2 µg/mL (≈ 1.38 µM)
MIC50 [23]: 128 µg/mL (≈ 88.3 µM)
MIC90 [23]: 512 µg/mL (≈ 353 µM)
MIC [24]: 0.25 µg/mL (≈ 0.173 µM)
MIC50 [24]: 0.25 µg/mL (≈ 0.173 µM)
MIC90 [24]: 0.5 µg/mL (≈ 0.345 µM)
MIC50 [25]: 512 µg/mL (≈ 353 µM)
MIC90 [25]: > 512 µg/mL
MIC50 [26]: 1 µg/mL (≈ 0.69 µM)
MIC90 [26]: 1 µg/mL (≈ 0.69 µM)
MIC [27]: 0.25 µg/mL (≈ 0.173 µM)
MIC50 [27]: 0.25 µg/mL (≈ 0.173 µM)
MIC90 [27]: 0.5 µg/mL (≈ 0.345 µM)
MIC50 [28]: 2 µg/mL (≈ 1.38 µM)
MIC90 [28]: 2 µg/mL (≈ 1.38 µM)
MIC50 [29]: 1 µg/mL (≈ 0.69 µM)
MIC90 [29]: 2 µg/mL (≈ 1.38 µM)
MIC50 [30]: 2 µg/mL (≈ 1.38 µM)
MIC90 [30]: 2 µg/mL (≈ 1.38 µM)
MIC50 [31]: 1 µg/mL (≈ 0.69 µM)
MIC90 [31]: 2 µg/mL (≈ 1.38 µM)
MIC [32]: > 32 µg/mL
MIC50 [33]: 1 µg/mL (≈ 0.69 µM)
MIC90 [33]: 2 µg/mL (≈ 1.38 µM)
MIC50 [34]: 2 µg/mL (≈ 1.38 µM)
MIC90 [34]: 2 µg/mL (≈ 1.38 µM)
MIC50 [35]: 2 µg/mL (≈ 1.38 µM)
MIC90 [35]: 2 µg/mL (≈ 1.38 µM)
MIC50 [36]: 1 µg/mL (≈ 0.69 µM)
MIC90 [36]: 2 µg/mL (≈ 1.38 µM)
MIC50 [37]: 0.5 µg/mL (≈ 0.345 µM)
MIC90 [37]: 0.5 µg/mL (≈ 0.345 µM)
MIC50 [38]: 2 µg/mL (≈ 1.38 µM)
MIC90 [38]: 2 µg/mL (≈ 1.38 µM)
MIC [39]: 8 µg/mL (≈ 5.52 µM)
